Measurements from different studies.
Lines come from different studies, so protocols differ.
Target: Protein kinase C eta type (PRKCH, Homo sapiens, UniProt P24723)

| Compound | assay | conditions | quantity | value |
| --- | --- | --- | --- | --- |
| COc1cc2ncnc(Nc3ccc(Oc4ccccc4)cc3C)c2cc1OC | enzyme activity, inhibitor | 1 µM | inhibition | 7% |
| CC(C)c1ccc(NC(=O)c2cccs2)c(-c2nc3ccccc3[nH]c2=O)c1 | enzyme activity, inhibitor | 1 µM | activity vs control | 108% |
| CNC(=O)c1ccc(Nc2ncc(C(F)(F)F)c(NCc3nccnc3N(C)S(C)(=O)=O)n2)cc1 | cell-free assay, competition with immobilised ligand | 0.1 µM | remaining binding | 86% |
| CC(C)(O)[C@H]1CC[C@H](Nc2ccc3ncc(-c4cccc(C(F)(F)F)c4)n3n2)CC1 | enzyme activity, inhibitor | 1 µM | remaining activity | 97.2% |
| CCCOc1ccc(OC)c(F)c1C(=O)c1ccc(C(=O)N[C@@H]2CNC[C@H]2NC(=O)c2ccc3[nH]ncc3c2)cc1 | enzyme activity, inhibitor | 10 µM | remaining activity | 16% |
| Cc1ccc(C(=O)Nc2ccc(CN3CCN(C)CC3)c(C(F)(F)F)c2)cc1C#Cc1cnc2cccnn12 | enzyme activity | 23.5 nM | remaining activity | 91% |
| CN(c1ccnc(CNc2nc(Nc3ccc4c(c3)CC(=O)N4)ncc2C(F)(F)F)n1)S(C)(=O)=O | cell-free assay, competition with immobilised ligand | 1 µM | remaining binding | 100% |
| Cc1ccc(C(=O)NCc2ccsc2)cc1C#Cc1cn(C(C)C)c2ncnc(N)c12 | enzyme activity, inhibitor | 1 µM | activity vs control | 118% |
| Cc1sc(C(=O)NC2COC2)cc1-n1cc(NC(=O)Nc2c(F)cccc2Cl)cn1 | enzyme activity, inhibitor | 10 µM | remaining activity | 91.6% |
| COc1cc(Cl)c(C(=O)N[C@@H](CN[C@H]2CC[C@@H](N)CC2)Cc2ccc(C#N)cc2)cc1-c1ccc(CN[C@H](C)c2ccc(C)cc2)o1 | enzyme activity, inhibitor | 1 µM | remaining activity | 104% |
| Cn1cncc1C1=CN(c2ncnc3[nH]cnc23)CCS1 | enzyme activity, inhibitor, radiometric | 50 nM | inhibition | 15.8% |
| CCS(=O)(=O)c1cc2cc(C[C@](O)(CC(C)(C)c3ccc(F)cc3C(N)=O)C(F)(F)F)[nH]c2cn1 | cell-free assay, competition with immobilised ligand | 1 µM | remaining binding | 94% |
| CCN(CC)CCNC(=O)c1c(C)[nH]c(/C=C2\C(=O)Nc3ccc(F)cc32)c1C | enzyme activity, inhibitor | 10 µM | inhibition | 4% |
| CC(C)CC(=O)N1CCc2nc(-c3ccc(Br)cc3)nc(N(C)Cc3ccccc3)c2C1 | cell-free assay, competition with immobilised ligand | 0.1 µM | remaining binding | 94% |
| Cc1cc(NC(=O)c2cccc3cc(-c4cccc5[nH]nc(N)c45)ccc23)ccc1F | enzyme activity, inhibitor | 0.1 µM | activity vs control | 109% |
| CS(=O)(=O)NCC[C@H](NC(=O)c1cncc2c1cnn2-c1ccc(F)cc1)c1ccnc(S(C)(=O)=O)c1 | cell-free assay, competition with immobilised ligand | 1 µM | remaining binding | 80% |
| Cn1cnc(Br)c1C1=CN(c2ncnc3[nH]cnc23)CCS1 | enzyme activity, inhibitor, radiometric | 50 nM | inhibition | 29.7% |
| CNC(=O)Nc1ccc2c(c1)[C@@]1(CC2)OC(=O)N(CC(=O)N(Cc2ccc(F)cc2)[C@@H](C)C(F)(F)F)C1=O | cell-free assay, competition with immobilised ligand | 1 µM | remaining binding | 87% |
| CCCS(=O)(=O)Nc1ccc(F)c(C(=O)c2c[nH]c3ncc(-c4ccc(Cl)cc4)cc23)c1F | enzyme activity, inhibitor | 1 µM | inhibition | < 10% |
